Experimental data taken from ChEMBL document CHEMBL1154093, “New azoles with potent antifungal activity: design, synthesis and molecular docking” (2009).
≈ marks a conversion by molar mass, not a printed value. Calls of active or inactive are those of the source. The rule behind the calls is not given here.

What was measured:
Candida albicans [1] = assay: Antifungal activity against multidrug-resistant Candida albicans after 24 hrs by serial dilution method; assay type: functional
Method in brief: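 Broth serial dilution in 96-well plates per NCCLS recommendations; RPMI 1640 buffered with 0.165 M MOPS as medium. Compounds dissolved in DMSO, serially diluted in growth medium. Strains from ATCC or clinical isolates. Yeasts incubated at 35 °C, read at 24 h for Candida. MIC = lowest concentration giving turbidity at or below 80% inhibition versus growth control.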

Candida tropicalis = assay: Antifungal activity against Candida tropicalis after 24 hrs by serial dilution method; assay type: functional
Method in brief: (§1)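 NCCLS broth microdilution in RPMI 1640 buffered with 0.165 M MOPS, with strains from ATCC or clinical isolates. Compounds were dissolved in DMSO and serially diluted in medium. Yeasts were incubated at 35 °C and read at 24 h for Candida or 72 h for C. neoformans. MIC was the lowest concentration giving ≥80% turbidity inhibition versus the growth control.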

Candida albicans [2] = assay: Antifungal activity against Candida albicans after 24 hrs by serial dilution method; assay type: functional; method in brief: as §1
Cryptococcus neoformans = assay: Antifungal activity against Cryptococcus neoformans after 72 hrs by serial dilution method; assay type: functional; method in brief: as §1
Trichophyton rubrum = assay: Antifungal activity against Trichophyton rubrum after 7 days by serial dilution method; assay type: functional; settings: 168 h
Method in brief: (§2)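 Dermatophytes (ATCC or clinical isolates) were tested by NCCLS serial dilution in RPMI 1640 with 0.165 M MOPS, incubated at 28 °C and read at 7 days. Compounds were taken up in DMSO and diluted in medium. MIC was the lowest concentration reducing turbidity by at least 80% relative to the drug-free growth control.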

Aspergillus fumigatus = assay: Antifungal activity against Aspergillus fumigatus after 7 days by serial dilution method; assay type: functional; settings: 168 h
Method in brief: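 Filamentous fungus (ATCC or clinical isolate) was tested by NCCLS microdilution in MOPS-buffered (0.165 M) RPMI 1640. Compounds were dissolved in DMSO and serially diluted in medium, and growth was scored at 7 days. MIC was the lowest concentration producing ≥80% inhibition of turbidity compared with the untreated control.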

Nannizzia gypsea = assay: Antifungal activity against Microsporum gypseum after 7 days by serial dilution method; assay type: functional; settings: 168 h; method in brief: as §2
Candida parapsilosis = assay: Antifungal activity against Candida parapsilosis after 24 hrs by serial dilution method; assay type: functional, organism-based; method in brief: as §1

Structure (SMILES)	MIC80 (Candida albicans [1])	MIC80 (Candida tropicalis)	MIC80 (Candida albicans [2])	MIC80 (Cryptococcus neoformans)	MIC80 (Trichophyton rubrum)	MIC80 (Aspergillus fumigatus)	MIC80 (Nannizzia gypsea)	Activity (Candida parapsilosis)
Nc1cccc(OCCCN2CCN(CC(O)(Cn3cncn3)c3ccc(F)cc3F)CC2)c1 (racemic)	0.25 mg/L (≈ 0.529 µM)	1 mg/L (≈ 2.12 µM)	1 mg/L (≈ 2.12 µM)	16 mg/L (≈ 33.9 µM)	4 mg/L (≈ 8.46 µM)	> 64 mg/L	64 mg/L (≈ 135 µM)	Active
Cc1cccc(OCCCN2CCN(CC(O)(Cn3cncn3)c3ccc(F)cc3F)CC2)c1 (racemic)	0.125 mg/L (≈ 0.265 µM)	0.0625 mg/L (≈ 0.133 µM)	0.0156 mg/L (≈ 0.0331 µM)	1 mg/L (≈ 2.12 µM)	0.25 mg/L (≈ 0.53 µM)	16 mg/L (≈ 33.9 µM)	1 mg/L (≈ 2.12 µM)	Active
O=[N+]([O-])c1ccccc1OCCCN1CCN(CC(O)(Cn2cncn2)c2ccc(F)cc2F)CC1 (racemic)	2 mg/L (≈ 3.98 µM)	0.25 mg/L (≈ 0.497 µM)	0.25 mg/L (≈ 0.497 µM)	4 mg/L (≈ 7.96 µM)	1 mg/L (≈ 1.99 µM)	64 mg/L (≈ 127 µM)	4 mg/L (≈ 7.96 µM)	Active
OC(CN1CCN(CCCOc2ccc(Cl)cc2)CC1)(Cn1cncn1)c1ccc(F)cc1F (racemic)	0.125 mg/L (≈ 0.254 µM)	0.0156 mg/L (≈ 0.0317 µM)	0.0156 mg/L (≈ 0.0317 µM)	0.25 mg/L (≈ 0.508 µM)	0.0156 mg/L (≈ 0.0317 µM)	4 mg/L (≈ 8.13 µM)	0.25 mg/L (≈ 0.508 µM)	Active
Cc1ccccc1OCCCN1CCN(CC(O)(Cn2cncn2)c2ccc(F)cc2F)CC1 (racemic)	0.125 mg/L (≈ 0.265 µM)	0.0625 mg/L (≈ 0.133 µM)	0.0625 mg/L (≈ 0.133 µM)	1 mg/L (≈ 2.12 µM)	0.25 mg/L (≈ 0.53 µM)	32 mg/L (≈ 67.9 µM)	1 mg/L (≈ 2.12 µM)	Active
OC(CN1CCN(CCCOc2ccc(F)cc2)CC1)(Cn1cncn1)c1ccc(F)cc1F (racemic)	32 mg/L (≈ 67.3 µM)	0.0625 mg/L (≈ 0.131 µM)	0.0156 mg/L (≈ 0.0328 µM)	1 mg/L (≈ 2.1 µM)	0.25 mg/L (≈ 0.526 µM)	32 mg/L (≈ 67.3 µM)	1 mg/L (≈ 2.1 µM)	Active
Cc1ccc(OCCCN2CCN(CC(O)(Cn3cncn3)c3ccc(F)cc3F)CC2)cc1 (racemic)	0.12 mg/L (≈ 0.254 µM)	0.0625 mg/L (≈ 0.133 µM)	0.0156 mg/L (≈ 0.0331 µM)	0.25 mg/L (≈ 0.53 µM)	0.0625 mg/L (≈ 0.133 µM)	8 mg/L (≈ 17 µM)	0.25 mg/L (≈ 0.53 µM)	Active
CC(=O)Nc1ccc(OCCCN2CCN(CC(O)(Cn3cncn3)c3ccc(F)cc3F)CC2)cc1 (racemic)	2 mg/L (≈ 3.89 µM)	0.25 mg/L (≈ 0.486 µM)	0.25 mg/L (≈ 0.486 µM)	1 mg/L (≈ 1.94 µM)	0.25 mg/L (≈ 0.486 µM)	> 64 mg/L	4 mg/L (≈ 7.77 µM)	Active
OC(CN1CCN(CCCOc2ccccc2Br)CC1)(Cn1cncn1)c1ccc(F)cc1F (racemic)	8 mg/L (≈ 14.9 µM)	0.0156 mg/L (≈ 0.0291 µM)	0.0625 mg/L (≈ 0.117 µM)	1 mg/L (≈ 1.86 µM)	0.25 mg/L (≈ 0.466 µM)	16 mg/L (≈ 29.8 µM)	1 mg/L (≈ 1.86 µM)	Active
OC(CN1CCN(CCCCOc2ccccc2)CC1)(Cn1cncn1)c1ccc(F)cc1F (racemic)	32 mg/L (≈ 67.9 µM)	0.25 mg/L (≈ 0.53 µM)	0.25 mg/L (≈ 0.53 µM)	1 mg/L (≈ 2.12 µM)	1 mg/L (≈ 2.12 µM)	8 mg/L (≈ 17 µM)	4 mg/L (≈ 8.48 µM)	Active
OC(Cn1cncn1)(Cn1cncn1)c1ccc(F)cc1F [FLUCONAZOLE]	> 64 mg/L	1 mg/L (≈ 3.27 µM)	1 mg/L (≈ 3.27 µM)	1 mg/L (≈ 3.27 µM)	4 mg/L (≈ 13.1 µM)	> 64 mg/L	16 mg/L (≈ 52.2 µM)	Active
CCC(C)n1ncn(-c2ccc(N3CCN(c4ccc(OCC5COC(Cn6cncn6)(c6ccc(Cl)cc6Cl)O5)cc4)CC3)cc2)c1=O (centres undefined) [ITRACONAZOLE]	> 64 mg/L	0.125 mg/L (≈ 0.177 µM)	0.125 mg/L (≈ 0.177 µM)	0.125 mg/L (≈ 0.177 µM)	0.125 mg/L (≈ 0.177 µM)	2 mg/L (≈ 2.83 µM)	0.25 mg/L (≈ 0.354 µM)	Active
C[C@@H](c1ncncc1F)[C@](O)(Cn1cncn1)c1ccc(F)cc1F [VORICONAZOLE]	> 64 mg/L	0.0625 mg/L (≈ 0.179 µM)	0.0625 mg/L (≈ 0.179 µM)	0.0625 mg/L (≈ 0.179 µM)	0.0625 mg/L (≈ 0.179 µM)	0.5 mg/L (≈ 1.43 µM)	0.0625 mg/L (≈ 0.179 µM)	Active
